# Activity calls are given as the source filed them. Unless noted, no stated cut-off is given here; in the data, active means inhibition above about 30%; inactive means the rest.
# Columns and labels:
# [1] = biological target: Pantothenate synthetase (Mycobacterium tuberculosis (strain ATCC 25618 / H37Rv)) (UniProt P9WIL5); assay: Coupled enzyme confirmation of inhibitors against recombinant Mtb PanC (AID 375; call rule not given here;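 further: 0% = full reaction with vehicle and 100% = no enzyme background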); conditions: coupled enzyme assay; at 10 µM, stronger effect = higher value
# Chain of Pantothenate synthetase (Mycobacterium tuberculosis (strain ATCC 25618 / H37Rv)) (P9WIL5 whole entry, looked up): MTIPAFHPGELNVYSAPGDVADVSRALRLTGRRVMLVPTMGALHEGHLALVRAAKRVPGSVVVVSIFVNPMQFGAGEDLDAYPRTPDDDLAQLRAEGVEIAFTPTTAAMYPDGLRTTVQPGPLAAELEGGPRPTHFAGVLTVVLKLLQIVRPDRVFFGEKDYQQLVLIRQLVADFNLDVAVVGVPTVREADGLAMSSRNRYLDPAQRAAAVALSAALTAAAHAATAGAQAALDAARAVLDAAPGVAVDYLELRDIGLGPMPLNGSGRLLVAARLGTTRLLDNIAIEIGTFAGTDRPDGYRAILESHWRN
# [2] = reduced viability of SK-BR-3 breast cancer cells – cell-based, 24 h, human, pilot screen (AID 572;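 active means viability at or below 10% of carrier control in both of two separate runs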;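 further: compound exposure lasted between 18 and 24 h rather than exactly 24 h; 100% = carrier-treated control wells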); conditions: SK-BR-3 viability, CellTiter-Glo luminescence, at 10 µM, stronger effect = lower value
# [3] = HUVEC growth inhibition – cell-based, human, primary screen (AID 575;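 active means viability at or below 30% in both replicate assays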;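 further: 100% = median of untreated cell wells with 0.1% DMSO on each plate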); conditions: HUVEC proliferation, CellTiter-Glo luminescence, 72 h; at 10 µM; stronger effect = lower value
# Procedure, shortened: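 System: primary human umbilical vein endothelial cells; Quantity: 1250 endothelial cells in each well; Buffer or medium: supplemented EBM, 2% fetal bovine serum; Doses: one dose, 10 µM final, 0.1% DMSO; Incubation: 72 h compound incubation; Technique: ATP-based CellTiter-Glo luminescent read; Evaluation: percent of median DMSO-control luminescence; Controls: vehicle and MePR control wells.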
# [4] = H69AR cell proliferation blockers – human, duplicate replicates, primary screen (AID 580;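 active means viability at or under a set limit in both replicates, limit being median viability minus 3 SD, cut at about 48% in these data, passing the limit was not always enough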;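 further: 100% = mean luminescence of untreated wells and 0% = no signal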); conditions: H69AR lung tumor cells viability, ATP luminescence, 72 h; at 10 µM; stronger effect = lower value
# [5] = MRP1 drug-resistance reversers in H69AR cells – cell-based, doxorubicin co-treatment, pilot screen (AID 601;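 active means viability loss from added drug above about 55%, and viability with drug at most 40%, in both replicates, limit read from the data, passing the limit was not always enough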); conditions: CellTiter-Glo, 72 h, at 10 µM; for differential viability (reversal): stronger effect = higher value
# [6] = yeast transport mutant growth inhibition pilot in 384-well plates, post-Golgi transport modulator project (AID 636; in the data active means inhibition above about 31%); conditions: absorbance 615 nm, about 18 h, stronger effect = higher value
# [7] = growth suppression of yeast trafficking mutant, preliminary HTS, modulators of trafficking downstream of Golgi apparatus project, 1536-format plate, OD 615 nm (AID 637); conditions: yeast transport mutant growth, absorbance 615 nm, 18 h; stronger effect = higher value
# [8] = H69AR cells + 2 uM doxorubicin, measured here: viability with 2 uM doxorubicin, stronger effect = lower value
# [9] = H69AR cells, compound alone cytotoxicity
Structure (SMILES),inhibition [1],viability [2],viability [3],viability [4],differential viability (reversal) ([5]; H69AR cells + 2 uM doxorubicin),"viability [5, 8] [%]","viability [5, 9] [%]",inhibition [6],inhibition [7]
CC(C)[C@@]1(NC(=O)[C@@H]2C=C3c4cccc5[nH]cc(c45)C[C@H]3N(C)C2)O[C@@]2(O)[C@@H]3CCCN3C(=O)[C@H](Cc3ccccc3)N2C1=O,3% (inactive),103% (inactive),89% (inactive),90.5% (inactive),-9.99% (inactive),101,90.5,-0.13% (inactive),16.8% (inactive)
CN(C)[C@@H]1C(=O)C(C(N)=O)=C(O)[C@@]2(O)C(=O)C3=C(O)c4c(O)cccc4[C@@](C)(O)[C@H]3[C@H](O)[C@@H]12,3% (inactive),115% (inactive),101% (inactive),103% (inactive),2.03% (inactive),101,103,0.52% (inactive),1.17% (inactive)
CCC(=NCC1CCCO1)c1c(O)n(Cc2ccccc2)c(=O)[nH]c1=O (stereo not drawn),0% (inactive),91% (inactive),107% (inactive),86.3% (inactive),-0.335% (inactive),86.7,86.3,-4.29% (inactive),1.48% (inactive)
C=CCN1C(=O)C2(C(C(=O)OCC)=C(N)Oc3c2c(=O)oc2ccccc32)c2ccccc21 (stereo not drawn),0% (inactive),61% (inactive),108% (inactive),98.2% (inactive),-10.5% (inactive),109,98.2,0.27% (inactive),1.45% (inactive)
C[C@H]1OC[C@@H](C[N+](C)(C)C)O1,0% (inactive),103% (inactive),99.6% (inactive),106% (inactive),7.41% (inactive),98.6,106,-1.43% (inactive),4.67% (inactive)
COP(=O)(OC)C(O)C(Cl)(Cl)Cl (stereo not drawn),0% (inactive),122% (inactive),95.5% (inactive),82.6% (inactive),-3.13% (inactive),85.7,82.6,-1.56% (inactive),-3.83% (inactive)
NCC(CC(=O)O)c1ccc(Cl)cc1 (stereo not drawn),0% (inactive),83% (inactive),78.3% (inactive),106% (inactive),-1.38% (inactive),107,106,-1.43% (inactive),4.67% (inactive)
Cc1ccc2nc(N3CCN(C)CC3)[nH]c2c1,0% (inactive),111% (inactive),90.4% (inactive),93.6% (inactive),2.07% (inactive),91.5,93.6,1.64% (inactive),-1.13% (inactive)
O=C(CN1C2CCC1CC(O)(c1cccnc1)C2)Nc1ccc2c(c1)OCO2 (stereo not drawn),11% (inactive),72% (inactive),90.2% (inactive),91.3% (inactive),2.46% (inactive),88.8,91.3,-6.53% (inactive),3.44% (inactive)
CNCCc1c[nH]c2ccccc12,0% (inactive),127% (inactive),85.9% (inactive),84.5% (inactive),-20.1% (inactive),105,84.5,-0.39% (inactive),12% (inactive)
O=C(C1CCCN(c2nnc(-n3cccc3)s2)C1)N1CCC2(CC1)OCCO2 (stereo not drawn),0% (inactive),83% (inactive),109% (inactive),94.3% (inactive),12.8% (inactive),81.6,94.3,-7.33% (inactive),-5.09% (inactive)
c1ccc2c(c1)[nH]c1cnccc12,0% (inactive),100% (inactive),70.2% (inactive),83% (inactive),2.26% (inactive),80.7,83,-0.78% (inactive),0.5% (inactive)
CCOC(=O)C1=C(N)OC(C)=C(C(=O)OCCOC)C12C(=O)Nc1ccccc12 (stereo not drawn),5% (inactive),85% (inactive),92% (inactive),98.2% (inactive),-9.01% (inactive),107,98.2,-4.52% (inactive),1.64% (inactive)
COc1ccc(CCn2c(O)c(C=NCCCN(C)C)c(=O)[nH]c2=O)cc1OC,0% (inactive),–,103% (inactive),98.1% (inactive),3.64% (inactive),94.5,98.1,-4% (inactive),-1.59% (inactive)
CC1(C)CC(=O)C=C(NCCN2CCN(C(=O)Cc3ccc(Cl)cc3)CC2)C1,2% (inactive),–,109% (inactive),92.4% (inactive),-3.5% (inactive),95.9,92.4,-0.79% (inactive),-2.06% (inactive)

# Reference: PubChem BioAssay
